Consider 16 compounds from ChEMBL document CHEMBL1134326, “C-16 artemisinin derivatives and their antimalarial and cytotoxic activities: syntheses of artemisinin monomers, dimers, trimers, and tetramers by nucleophilic additions to artemisitene” (J Med Chem, 2001).

A value given as a limit tells only on which side of the number the result lay.

The test system of data set [1] is BC. Nature of the data set: Cytotoxicity against BC cells. It counts as functional, cell-based. The settings on record: Homo sapiens. A digest of the protocol: (§1)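 Colorimetric cytotoxicity assay after Skehan on KB, BC and vero cell lines. Maximum concentration tested 130 µM. Ellipticine was the positive control. IC50 is reported in µM.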
Data set [2] relates to KB. Nature of the data set: Cytotoxicity against KB cells. The format is functional, cell-based. The settings on record: Homo sapiens. Summed up:
as §1

Data set [3] has as its system Plasmodium falciparum. The experiment in a line: Antimalarial activity against Plasmodium falciparum. The format is functional, organism-based. A digest of the protocol: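 P. falciparum K1 (multidrug-resistant), asexual erythrocytic stage kept in continuous in vitro culture; microculture radioisotope method after Desjardins. EC50 is the concentration giving 50% reduction in parasite growth, measured as [3H]hypoxanthine uptake. Artemisinin and dihydroartemisinin served as standards.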

Data set [4] deals with Vero. The experiment in a line: Cytotoxicity against vero cells. The settings on record: Chlorocebus sabaeus. It counts as functional, cell-based. A digest of the protocol: as §1
The nature of data set [5]: Therapeutic index (TI) determined as IC50 of vero cells to that of EC50. Conditions: plasmodium falciparum, read-out: TI. It counts as cell-based.
In data set [6] the test system is BC. The experiment in a line: Cytotoxicity against BC cells. The settings on record: Homo sapiens. It counts as functional, cell-based. Summed up:
as §1

Data set [7] is described as follows: Therapeutic index(TI) as IC50 of vero cells to that of EC50. The format is cell-based, Cricetulus griseus. Conditions: chinese hamster, read-out: Ti.
Data set [8] can be described thus: Cytotoxicity against KB cells. It counts as functional, cell-based. The settings on record: Homo sapiens. Summed up:
as §1

On to `C[C@@H]1CC[C@H]2C(CCC(=O)c3ccccc3)C(=O)O[C@@H]3O[C@]4(C)CC[C@@H]1C32OO4` (stereo not given in full), for which the IA entry in data set [1] and in data set [2] was “Cytotoxic” in each case. For the same compound, the EC50 in data set [3] was found to be 0.0128 µM. The same compound displayed an IC50 in data set [4] of more than 130 µM. In data set [5], the selectivity ratio is more than 1.
In the case of `C[C@@H]1CC[C@H]2[C@@H](Cc3cccc(F)c3)C(=O)O[C@@H]3O[C@]4(C)CC[C@@H]1[C@]32OO4`, the IA entry in data set [1] and in data set [2] was “Cytotoxic” each time. In data set [3], this compound came in with an EC50 of 0.0207 µM. Further, the IC50 in data set [4] was more than 130 µM. Moreover, the selectivity ratio in data set [5] came to 6.3.
`CCCCCCC1(CC2C(=O)OC3OC4(C)CCC5C(C)CCC2C35OO4)C(=O)OC2OC3(C)CCC4C(C)CCC1C24OO3` (stereo not given): the figures for the IC50 in data set [6], in data set [4] and in data set [8] were 1.3 µM, 2.5 µM and 4 µM, respectively. Moreover, the EC50 in data set [3] came out at 0.005 µM. In addition, in data set [7], the selectivity ratio worked out at 5.
Regarding `C[C@@H]1CC[C@H]2[C@@H](Cc3ccc(F)cc3)C(=O)O[C@@H]3O[C@]4(C)CC[C@@H]1[C@]32OO4`, the IA result in data set [1] and in data set [2] was “Cytotoxic” in each case. Further, in data set [3], the EC50 was determined as 0.0067 µM. For the same compound, in data set [4], the IC50 is more than 130 µM. For the same compound, in data set [5], the selectivity ratio came out at 1.9.
On to `CCCCC1(CC2C(=O)OC3OC4(C)CCC5C(C)CCC2C35OO4)C(=O)OC2OC3(C)CCC4C(C)CCC1C24OO3` (stereo not given), for which the IA result in data set [1] and in data set [2] was “Cytotoxic” each time. The same compound displayed an EC50 in data set [3] of 0.0043 µM. This compound came in with an IC50 in data set [4] of more than 130 µM. In addition, in data set [5], the selectivity ratio is more than 3.
On to `CC1CCC2C(CCC(=O)c3ccc[nH]3)C(=O)OC3OC4(C)CCC1C32OO4` (stereo not given), for which the IA entry in data set [1] and in data set [2] was “Cytotoxic” throughout. For the same compound, the EC50 in data set [3] worked out at 0.0088 µM. In data set [4], this compound returned an IC50 of more than 130 µM. In addition, the selectivity ratio in data set [5] was more than 1.5.
In the case of `COC(=O)C(C)(C)CC1C(=O)O[C@@H]2OC3(C)CC[C@H]4[C@H](C)CC[C@@H]1[C@@]24OO3` (single isomer, unassigned), the IA result in data set [1] and in data set [2] was “Cytotoxic” in each case. Further, the EC50 in data set [3] was more than 0.0261 µM. The compound also registered a half-inhibitory concentration (IC50) in data set [4] of more than 130 µM. Besides, the selectivity ratio in data set [5] is more than 5.
Consider `C[C@@H]1CC[C@H]2C(CCC(=O)c3ccc[nH]3)C(=O)O[C@@H]3O[C@]4(C)CC[C@@H]1[C@]32OO4` (stereo not given in full), for which the IA entry in data set [1] and in data set [2] was “Cytotoxic” in each case. In addition, in data set [3], the EC50 amounted to 0.0248 µM. In addition, the IC50 in data set [4] is more than 130 µM. Also, the selectivity ratio in data set [5] was more than 5.2.
On to `CCC[C@H]1C(=O)O[C@@H]2O[C@]3(C)CC[C@H]4[C@H](C)CC[C@@H]1[C@@]24OO3`, for which the IA result in data set [1] and in data set [2] was “Cytotoxic” in each case. In addition, the EC50 in data set [3] came out at 0.0063 µM. Moreover, the IC50 in data set [4] was more than 130 µM. In data set [5], the selectivity ratio was more than 2.1.
Consider `CCCCC[C@H]1C(=O)O[C@@H]2O[C@]3(C)CC[C@H]4[C@H](C)CC[C@@H]1[C@@]24OO3`, for which the IA entry in data set [1] and in data set [2] was “Cytotoxic” in each case. Moreover, the EC50 in data set [3] came out at 0.0089 µM. The IC50 in data set [4] was more than 130 µM. Further, in data set [5], the selectivity ratio is more than 1.5.
In the case of `CCCC1(CC2C(=O)OC3OC4(C)CCC5C(C)CCC2C35OO4)C(=O)OC2OC3(C)CCC4C(C)CCC1C24OO3` (stereo not given), the IA result in data set [1] and in data set [2] was “Cytotoxic” throughout. This compound also returned an EC50 in data set [3] of 0.0044 µM. Further, the IC50 in data set [4] is more than 130 µM. For the same compound, the selectivity ratio in data set [5] was more than 3.
As to `CCCC[C@H]1C(=O)O[C@@H]2O[C@]3(C)CC[C@H]4[C@H](C)CC[C@@H]1[C@@]24OO3`, the IA entry in data set [1] and in data set [2] was “Cytotoxic” each time. The EC50 in data set [3] was found to be 0.0113 µM. For the same compound, the IC50 in data set [4] is more than 130 µM. In data set [5], the selectivity ratio was more than 1.2.
As for `C[C@@H]1CC[C@H]2[C@H](CCCCc3ccccc3)C(=O)O[C@@H]3O[C@]4(C)CC[C@@H]1[C@]32OO4`, the IC50 in data set [6] was 5 µM; in data set [4], 13 µM; in data set [8], 5.2 µM. Further, the EC50 in data set [3] turned out to be 0.0103 µM. Also, in data set [5], the selectivity ratio came to 1.3.
As to `CCCC[C@@H]1C(=O)O[C@@H]2O[C@]3(C)CC[C@H]4[C@H](C)CC[C@@H]1[C@@]24OO3`, in data set [1], the IA result is reported as “Cytotoxic”. This compound also showed an EC50 in data set [3] of 0.0138 µM. In addition, the results for the IC50 in data set [4] and in data set [8] were more than 130 µM and 54 µM, respectively. In data set [5], the selectivity ratio was more than 9.4.
For the compound `CCC[C@@H]1C(=O)O[C@@H]2O[C@]3(C)CC[C@H]4[C@H](C)CC[C@@H]1[C@@]24OO3`, the IA result in data set [1] and in data set [2] was “Cytotoxic” throughout. The midpoint of the response in data set [3], the EC50, lay at 0.011 µM. Further, the IC50 in data set [4] is more than 130 µM. The selectivity ratio in data set [5] was more than 1.2.
`CC1CCC2C(CC3(CCCCCCCC4(CC5C(=O)OC6OC7(C)CCC8C(C)CCC5C68OO7)C(=O)OC5OC6(C)CCC7C(C)CCC4C57OO6)C(=O)OC4OC5(C)CCC6C(C)CCC3C46OO5)C(=O)OC3OC4(C)CCC1C32OO4` (stereo not given): the IC50 in data set [6] is 9.6 µM; in data set [4], more than 42 µM; in data set [8] it was 5.4 µM. In data set [3], this compound returned an EC50 of more than 0.02 µM. Also, in data set [5], the selectivity ratio is more than 2.1.

For orientation: EC50 means the midpoint of the concentration-response curve. As a reminder, the IC50 is the concentration that gives 50% inhibition.
